Laboratory results: paper PMC8248410 (Chemmedchem, 2021)
Where a SMILES comes first, the peptide text is derived from it.

Tested on: HIV‐1NL4‐3
Experiment: SEAP reporter cell HIV‐1 infection assay
Type: cell-based
Details: running text on Table 1 data; compared with P6‐2
How it was run: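 CEMx174 indicator cells carrying SEAP under SIV LTR control, grown in RPMI 1640 with 10 % heat‑inactivated FCS, glutamine, penicillin and streptomycin. Peptides added to cells before HIV‑1 NL4‑3, which came from 293T transfection supernatant harvested at 48 h and filtered. SEAP activity in supernatant read 3 days post‑infection by commercial kit. Mean and SEM of ≥3 independent experiments; IC50 from fitted curves.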

Molecule | HIV‐1 inhibitory activity, result in words
Ac-LCDCPNGPWAWVPAFCQAVG-OH (cysteine pairing not given here) [P6‐2‐9] | approximately tenfold loss
CC(=O)N[C@@H](CC(C)C)C(=O)N[C@@H](CS)C(=O)N[C@@H](CC(=O)O)C(=O)N[C@@H](CS)C(=O)N1CCC[C@H]1C(=O)N[C@@H](CC(N)=O)C(=O)NCC(=O)N1CCC[C@H]1C(=O)N[C@@H](Cc1c[nH]c2ccccc12)C(=O)N[C@H](C(=O)N[C@@H](Cc1c[nH]c2ccccc12)C(=O)N[C@@H](C)C(=O)N1CCC[C@H]1C(=O)N[C@@H](C)C(=O)N[C@@H](Cc1ccccc1)C(=O)N[C@@H](CS)C(=O)N[C@@H](CCC(N)=O)C(=O)N[C@@H](C)C(=O)N[C@H](C(=O)NCC(=O)O)C(C)C)C(C)C [P6‐2‐11] (Ac-LCDCPNGPWVWAPAFCQAVG-OH) | approximately tenfold loss
